From ChEMBL document CHEMBL4145666, “In Search of Selectivity in Inhibition of ADAM10” (ACS Med Chem Lett, 2018) come the findings set out here.

pKi: −log10 of the molar value. Activity calls are given as the source filed them. No cut-off for these calls is given here.

Usually inhibition stands for the percentage by which the read-out fell short of the control. The AUC(0-t) is exposure summed from dosing to a finite time, without extrapolation to infinity. Broadly, the AUC(0-inf) is the area under the concentration-time curve extrapolated to infinity. As a reminder, the pKi is −log10 of the Ki, conventionally taken in molar units.

Data set [1] in a line: Ratio of AUC (0 to infinity) in brain to plasma in CD-1 mouse at 10 mg/kg, ip by UPLC analysis. Type of data set: ADME, organism-based. To be noted: read-out: Ratio AUC. The method in brief: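 Male CD-1 mice (6–7 weeks, about 30 g) received one dose: 10 mg/kg ip or 25 mg/kg sc, with n = 3 per time point per route. At set times, plasma came from heparinized cardiac-puncture blood. Brain was taken after transcardiac saline perfusion, weighed and flash-frozen. Brain levels were in pmol/mg tissue, plasma in μM. Value is AUCbrain/AUCplasma.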

Data set [2] in a line: AUC (0 to infinity) in CD-1 mouse brain assessed per mg tissue at 10 mg/kg, ip by UPLC analysis. The format is ADME, organism-based. Also on record: dose 10 mg/kg, route intraperitoneal, time infinity. Particulars: in vivo. The method in brief:
(§1)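 Male CD-1 mice, 6–7 weeks old, about 30 g, fed and watered ad libitum. Single dose of 10 mg/kg ip or 25 mg/kg sc, given as 100 μL formulation; n = 3 per time point per route. At set times, blood was taken by cardiac puncture with heparinized syringes and spun to plasma. Brains were harvested after transcardiac saline perfusion, weighed and flash-frozen. Brain levels are in pmol/mg tissue.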

Data set [3] has as its target Matrix metalloproteinase-9 (Homo sapiens) (UniProt P14780). Briefly: Inhibition of recombinant human MMP9 catalytic domain (Phe107 to Pro449 residues) expressed in Escherichia coli using MOCAc-Pro-Leu-Gly-Leu-A2pr(Dnp)-Ala-Arg-NH2 as substrate at 10 uM by fluorescence spectrophotometric method relative to control. In short, it runs like this:
(§2)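 Single inhibitor concentration of 10 μM, reported as percent inhibition. Enzymes and substrates as in earlier work, with inhibition run by a previously reported protocol.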

The nature of data set [4]: AUC (0 to last) in CD-1 mouse plasma at 25 mg/kg, sc by UPLC analysis. Also noted: dose 25 mg/kg, route subcutaneous, time 0 - last. Type of data set: ADME, organism-based. The method in brief: as §1
A short description of data set [5]: AUC (0 to last) in CD-1 mouse brain assessed per mg tissue at 10 mg/kg, ip by UPLC analysis. Particulars: in vivo. Type of data set: ADME, organism-based. In short, it runs like this: as §1
Data set [6] is described as follows: Elimination half life in CD-1 mouse brain at 25 mg/kg, sc by UPLC analysis. The format is ADME, organism-based. Particulars: read-out: beta t1/2. In short, it runs like this:
as §1

The nature of data set [7]: Elimination half life in CD-1 mouse brain at 10 mg/kg, ip by UPLC analysis. Type of data set: ADME, organism-based. Particulars: read-out: beta t1/2. In short, it runs like this: as §1
Data set [8] in a line: Primary phase half life in CD-1 mouse plasma at 25 mg/kg, sc by UPLC analysis. To be noted: read-out: alphat1/2. The format is ADME, organism-based. In short, it runs like this: as §1
In data set [9] the target is T1, Matrilysin (Homo sapiens) (UniProt P09237).
T1 sequence (whole entry): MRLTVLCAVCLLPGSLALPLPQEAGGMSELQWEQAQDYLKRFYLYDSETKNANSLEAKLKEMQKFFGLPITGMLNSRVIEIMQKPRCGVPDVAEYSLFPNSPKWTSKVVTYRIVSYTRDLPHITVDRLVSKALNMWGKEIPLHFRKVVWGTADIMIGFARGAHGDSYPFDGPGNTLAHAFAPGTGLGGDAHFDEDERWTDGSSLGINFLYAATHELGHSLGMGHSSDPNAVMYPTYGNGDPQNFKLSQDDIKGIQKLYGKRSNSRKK
Briefly: Inhibition of recombinant human MMP7 expressed in Escherichia coli using MOCAc-Pro-Leu-Gly-Leu-A2pr(Dnp)-Ala-Arg-NH2 as substrate at 10 uM by fluorescence spectrophotometric method. The method in brief: as §2

A short description of data set [10]: Primary phase half life in CD-1 mouse brain at 25 mg/kg, sc by UPLC analysis. The format is ADME, organism-based. Particulars: read-out: alphat1/2. The method in brief: as §1
A short description of data set [11]: AUC (0 to infinity) in CD-1 mouse plasma at 10 mg/kg, ip by UPLC analysis. The format is ADME, organism-based. Also noted: dose 10 mg/kg, route intraperitoneal, time infinity. The method in brief: as §1
Data set [12] deals with Stromelysin-1 (Homo sapiens) (UniProt P08254). Description: Inhibition of recombinant human MMP3 catalytic domain expressed in Escherichia coli at 10 uM using MOCAc-Arg-Pro-LysPro-Val-Glu-Nva-Trp-Arg-Lys(Dnp)-NH2 as substrate by fluorescence spectrophotometric method relative to control. The method in brief:
as §2

The nature of data set [13]: AUC (0 to infinity) in CD-1 mouse brain assessed per mg tissue at 25 mg/kg, sc by UPLC analysis. Type of data set: ADME, organism-based. Also on record: dose 25 mg/kg, route subcutaneous, time infinity. To be noted: in vivo. In short, it runs like this: as §1
The next data set relates to Mus musculus. Description: Time at which brain concentration stays above in-vitro Ki for ADAM10 in CD-1 mouse at 10 mg/kg, ip by UPLC analysis. The format is ADME, organism-based. To be noted: in vivo. The method in brief:
as §1

In data set [14] the target is Disintegrin and metalloproteinase domain-containing protein 17 (Homo sapiens, UniProt P78536). Description: Inhibition of recombinant human C-terminal His6-tagged ADAM17 (Arg215 to Asn671 residues) expressed in baculovirus infected Sf21 cells using Mca-PLAQAV-Dpa-RSSSR-NH2 as substrate by fluorescence spectrophotometric method. In short, it runs like this: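 Enzymes and their substrates were obtained as in earlier work, and inhibition was run by a previously reported protocol. Ki values were measured in triplicate.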
Sequence of Disintegrin and metalloproteinase domain-containing protein 17 (P78536 whole entry, the tested form may be a part): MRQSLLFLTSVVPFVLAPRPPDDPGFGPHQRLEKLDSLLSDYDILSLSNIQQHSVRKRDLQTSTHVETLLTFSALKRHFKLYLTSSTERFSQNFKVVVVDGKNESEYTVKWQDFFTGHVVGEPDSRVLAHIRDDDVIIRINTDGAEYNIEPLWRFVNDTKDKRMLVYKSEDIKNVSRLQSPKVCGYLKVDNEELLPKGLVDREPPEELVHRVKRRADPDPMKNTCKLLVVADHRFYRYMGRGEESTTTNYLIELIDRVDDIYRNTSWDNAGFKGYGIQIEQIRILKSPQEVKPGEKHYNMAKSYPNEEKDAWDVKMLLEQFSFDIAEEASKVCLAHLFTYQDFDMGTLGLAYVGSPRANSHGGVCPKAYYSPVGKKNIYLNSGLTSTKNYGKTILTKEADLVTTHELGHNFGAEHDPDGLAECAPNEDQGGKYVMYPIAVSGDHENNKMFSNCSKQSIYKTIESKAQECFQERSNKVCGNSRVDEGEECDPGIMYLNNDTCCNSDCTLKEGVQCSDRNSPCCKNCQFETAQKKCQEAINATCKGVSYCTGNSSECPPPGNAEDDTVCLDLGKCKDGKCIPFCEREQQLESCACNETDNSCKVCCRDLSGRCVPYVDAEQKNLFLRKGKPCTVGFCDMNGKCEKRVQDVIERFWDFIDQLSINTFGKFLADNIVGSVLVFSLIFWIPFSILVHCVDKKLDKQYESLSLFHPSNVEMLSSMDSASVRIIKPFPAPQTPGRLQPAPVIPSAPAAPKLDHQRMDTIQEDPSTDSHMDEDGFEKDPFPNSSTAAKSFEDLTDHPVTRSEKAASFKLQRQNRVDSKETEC

Sequence of Matrix metalloproteinase-9 (Homo sapiens) (P14780 whole entry, the tested form may be a part): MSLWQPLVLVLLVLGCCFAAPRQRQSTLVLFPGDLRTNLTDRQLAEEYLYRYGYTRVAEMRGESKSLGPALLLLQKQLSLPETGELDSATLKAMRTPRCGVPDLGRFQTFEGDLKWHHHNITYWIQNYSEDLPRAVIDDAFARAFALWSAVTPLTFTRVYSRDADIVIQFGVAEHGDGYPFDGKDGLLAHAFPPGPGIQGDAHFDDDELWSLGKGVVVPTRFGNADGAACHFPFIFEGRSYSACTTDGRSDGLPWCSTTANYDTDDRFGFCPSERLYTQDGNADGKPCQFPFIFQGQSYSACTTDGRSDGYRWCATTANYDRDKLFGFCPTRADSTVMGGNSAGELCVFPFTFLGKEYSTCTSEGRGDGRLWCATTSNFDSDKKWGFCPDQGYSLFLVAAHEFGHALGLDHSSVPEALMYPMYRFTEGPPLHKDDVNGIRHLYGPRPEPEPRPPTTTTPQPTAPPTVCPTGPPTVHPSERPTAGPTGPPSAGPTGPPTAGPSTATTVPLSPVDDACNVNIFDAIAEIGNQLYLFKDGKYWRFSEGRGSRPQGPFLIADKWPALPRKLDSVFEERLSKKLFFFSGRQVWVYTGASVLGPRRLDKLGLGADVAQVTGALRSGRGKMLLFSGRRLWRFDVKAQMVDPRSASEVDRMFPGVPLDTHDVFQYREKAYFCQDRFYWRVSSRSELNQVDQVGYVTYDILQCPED
Sequence of Stromelysin-1 (Homo sapiens) (P08254 100-477 limits assumed): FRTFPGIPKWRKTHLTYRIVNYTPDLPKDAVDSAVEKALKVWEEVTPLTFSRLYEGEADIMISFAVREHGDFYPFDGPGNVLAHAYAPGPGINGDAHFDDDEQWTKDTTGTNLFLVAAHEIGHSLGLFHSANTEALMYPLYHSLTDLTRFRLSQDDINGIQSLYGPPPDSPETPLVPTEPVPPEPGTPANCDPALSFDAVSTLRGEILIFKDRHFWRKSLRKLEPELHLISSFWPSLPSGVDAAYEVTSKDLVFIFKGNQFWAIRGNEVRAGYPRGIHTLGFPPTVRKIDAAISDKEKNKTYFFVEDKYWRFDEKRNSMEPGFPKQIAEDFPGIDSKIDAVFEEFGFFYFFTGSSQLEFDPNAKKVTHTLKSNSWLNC

Take `O=C(NO)[C@H]1C[C@H](OC(=O)N2CCCC2)CC[C@@H]1C(=O)N1CCC(c2ccccc2)CC1`: the Kp in [1] amounted to 0.0761. For the same compound, the AUC in data set [2] is given as 14 pmol·min/mg; in [13] it was 77 pmol·min/mg. Also, the inhibition in data set [3] turned out to be 25%; in data set [12] it was 2%. The compound further showed an AUC(0-t) in data set [4] of 18.4 µM·h. In data set [5], this compound yielded an AUClast of 12.1 pmol·min. Moreover, the half-life in data set [6] was 10.5 h; in data set [7] it was 3.4 h; in [8] it was 0.257 h; in data set [10], 0.19 h. The inhibition result in data set [9] is “inactive”. The same compound gave an AUC(0-inf) in [11] of 3.07 µM·h. This compound came in with a Time with Mus musculus of 20 min. Also, the pKi in [14] was 6.05.
